Assay outcomes (PubChem)
Hits are enriched below; roughly 12% of the tested compounds scored in any of these assays.
WT yeast gro inh = growth inhibition of WT yeast, mitochondrial fusion screen. 2.1% of 190,000 active. inhibition, % at 10 µM. mitochondrial fusion phenotypic screen, WT strain; in the data active = inhibition above about 58%; tested in S. cerevisiae
Diaph inh CS = inhibits diaphorase or chemically oxidizes, flagging diaphorase assay artifacts. diaphorase resazurin-to-resorufin fluorescence, NADH, 16 min; bacterial (C. kluyveri) enzyme, not human. inhibition, % at 20 µM. 0.69% of 190,000 active. AID 1217;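 active = primary screen inhibition at 20 µM above a set limit, cut at about 50% in these data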
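material = Clostridium kluyveri diaphorase enzyme | amount = 0.14 U/mL diaphorase, enzyme working solution | schedule = incubation 16 min, room temperature | detection = fluorescence of resorufin formed from resazurin, Ex 544/Em 590 nm | benchmarks = positive control minus NADH, DMSO neutral control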
Cl transport mod = KCC2 (human) Cl- transport modulation | Q9H2X9 | KCC2 cells, thallium flux FluoZin-2 fluorescence | B-score of Tl+ flux slope (higher = more flux/activation; lower = inhibition) at 10 µM | 2.2% of 190,000 active | AID 1456;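 active = thallium flux slope and its plate-corrected score both differing from the plate sample mean at a set confidence after two filtering rounds, in either direction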;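 also: slope of fluorescence scaled to starting intensity during 10 to 20 s after thallium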
Target sequence (Q9H2X9 whole entry, looked up): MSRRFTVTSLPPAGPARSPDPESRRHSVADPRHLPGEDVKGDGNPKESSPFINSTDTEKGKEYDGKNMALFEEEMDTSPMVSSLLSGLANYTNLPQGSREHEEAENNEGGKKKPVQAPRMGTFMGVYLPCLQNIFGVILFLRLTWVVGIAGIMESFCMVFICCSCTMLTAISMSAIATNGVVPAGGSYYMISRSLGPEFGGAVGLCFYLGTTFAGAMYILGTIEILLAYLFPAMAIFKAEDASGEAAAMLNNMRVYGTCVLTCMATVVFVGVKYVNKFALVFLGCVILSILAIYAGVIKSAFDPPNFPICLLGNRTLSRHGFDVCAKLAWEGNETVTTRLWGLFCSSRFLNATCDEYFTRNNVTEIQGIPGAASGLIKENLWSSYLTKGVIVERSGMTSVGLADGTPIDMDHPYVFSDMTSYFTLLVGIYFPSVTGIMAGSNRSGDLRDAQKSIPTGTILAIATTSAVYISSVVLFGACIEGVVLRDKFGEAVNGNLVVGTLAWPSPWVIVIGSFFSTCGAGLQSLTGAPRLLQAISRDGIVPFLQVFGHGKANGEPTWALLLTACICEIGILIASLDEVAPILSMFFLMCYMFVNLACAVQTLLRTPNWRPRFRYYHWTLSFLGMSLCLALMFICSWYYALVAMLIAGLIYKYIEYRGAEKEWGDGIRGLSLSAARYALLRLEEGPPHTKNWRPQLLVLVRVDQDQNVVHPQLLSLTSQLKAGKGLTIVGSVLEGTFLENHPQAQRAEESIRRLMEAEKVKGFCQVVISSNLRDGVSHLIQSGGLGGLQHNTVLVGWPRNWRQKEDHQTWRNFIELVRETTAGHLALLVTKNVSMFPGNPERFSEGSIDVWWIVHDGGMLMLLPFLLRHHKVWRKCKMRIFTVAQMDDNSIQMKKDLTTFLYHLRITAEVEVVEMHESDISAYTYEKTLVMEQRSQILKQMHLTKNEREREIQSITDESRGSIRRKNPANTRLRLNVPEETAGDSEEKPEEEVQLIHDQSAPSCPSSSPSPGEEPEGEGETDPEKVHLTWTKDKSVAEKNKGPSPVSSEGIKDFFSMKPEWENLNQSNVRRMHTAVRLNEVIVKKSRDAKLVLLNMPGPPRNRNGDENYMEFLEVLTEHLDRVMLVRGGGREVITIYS
Diaphorase act = diaphorase activation or chemical reduction counter-screen; activation factor at 20 µM; Diaphorase/resazurin coupled assay, resorufin fluorescence, 16 min; active compounds read high; 1 = vehicle wells, 0 = NADH-free wells; 0.005% of 190,000 active;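 active = diaphorase activity raised at least twofold by the compound at 20 µM; inactive = activation factor below 2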
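Material: bacterial diaphorase enzyme (C. kluyveri); amount: enzyme 0.07 U/mL final; reagent: NADH substrate 0.114 mM plus resazurin dye 0.1 mM, final; doses: single compound dose of 20 µM, 1% DMSO final; timing: 16 min enzyme reaction, ambient temperature; measured by: fluorescence of resorufin, 544 nm excitation, 590 nm emission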
ROMK mod = modulates human ROMK potassium channel activity; 2% of 130,000 active; B-score at 10 µM; Tet-inducible ROMK, thallium flux fluorescence; actives lie on both sides;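 active = signal ratio slope over the read window, or its plate-corrected B-score, at least 3 SD from the plate mean, either direction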;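 also: B-score of the F/F0 ratio slope over 7 to 12 s after thallium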
L major viab = Leishmania major promastigote growth inhibition; Leishmania major promastigotes, resazurin fluorescence viability; AID 1063; 9% of 200,000 active; inhibition, % at 10 µM; in the data active = inhibition above about 50%;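 also: promastigotes grown with compound for 44 hours at 28 °C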
Large screens that a line does not name were inactive.

Cc1nn(C(C)(C)C)c(OC(=O)c2cccs2)c1Sc1ccccc1	WT yeast gro inh 82.9
O=c1cc(CN2CCN(c3ccccc3)CC2)nc2scc(-c3ccccc3)n12	none
O=C(N/N=C/c1ccncc1)c1ccccc1OCc1ccc(Br)cc1	L major viab 100
COc1ccc(C2C(C(=O)c3ccccc3)N3c4ccccc4C=CC3C2[N+](=O)[O-])cc1 (stereo not drawn)	ROMK mod -3.72
COc1cc(/C=N/NC(=O)COc2ccc(Cl)cc2)ccc1OS(=O)(=O)c1ccc(C)cc1	L major viab 99
c1ccc(-n2ncc3c(N4CCN(CCOc5cccc6ccccc56)CC4)ncnc32)cc1	L major viab 99 (no result: Cl transport mod)
COc1cccc(C2=NN(C(=O)c3cccs3)C(O)(C(F)(F)F)C2)c1 (stereo not drawn)	none (no result: ROMK mod)
COc1ccc(-n2cc(-c3ccccc3)nc2SC)cc1	none
Cc1ccc(OCCOCCN(C)C)c(Cl)c1	L major viab 85 (no result: ROMK mod)
NNc1ccc(Cc2ccc(Cl)cc2Cl)nn1	L major viab 91
CCCCOC(C)n1cc(F)c(=O)[nH]c1=O (stereo not drawn)	none
OC(COCc1ccc(Cl)cc1)CN1CCc2ccccc2C1 (stereo not drawn)	L major viab 73
CCCC(=O)N1CCN(c2ccc([N+](=O)[O-])c(NC(C)c3ccccc3)c2)CC1 (stereo not drawn)	Cl transport mod -4.6, ROMK mod -5.3
O=C(CN1CCN(Cc2ccc3c(c2)OCO3)CC1)Nc1ccc2c(c1)OCCO2	L major viab 90.8
CCOC(=O)N1CCc2c(sc(NC(=O)c3ccc(Cl)s3)c2C(N)=O)C1	L major viab 82.0 (no result: ROMK mod)
COC(=O)c1cc(=O)n(Cc2ccc3c(c2)OCO3)c(=Nc2ccc(F)cc2)s1	L major viab 87 (no result: ROMK mod)
COc1ccccc1N1CCN(C(=O)COc2cc(C)ccc2C)CC1	L major viab 64.2
CN(C)c1ccc(-c2ccc([C@H]3[C@@H]4C=CCC[C@@]4(C)C(=O)N3Cc3ccccc3)c(F)c2)cc1	none (no result: WT yeast gro inh, Diaph inh CS, Diaphorase act, ROMK mod, L major viab)
CCN(CC)CCN(Cc1cc2cc(C)ccc2[nH]c1=O)C(=S)NCc1ccco1	L major viab 61 (no result: ROMK mod)
Cc1cc(C(=O)Nc2ccc(S(=O)(=O)N3CCCC3)cc2)cs1	L major viab 73 (no result: ROMK mod)
COc1ccc(CSc2nc3ccccc3c(=O)n2CCCN2CCOCC2)cc1F	L major viab 97.9
O=c1[nH]c(CN2CCCCC2)nc2ccccc12	none (no result: ROMK mod)
C[C@@H]1CC[C@H](O)/C=C/C(=O)O[C@H](C)CC[C@H](O)/C=C/C(=O)O1	none (no result: WT yeast gro inh, Diaph inh CS, Diaphorase act, ROMK mod, L major viab)
O=C1c2ccccc2C(=O)N1CCC1=CCCCC1	none
Cc1cc(NC(=O)CSc2nncn2N)no1	none
CC(=O)c1c(C)[nH]c(C(=O)CSc2ncnc3sc(-c4ccccc4)cc23)c1C	Cl transport mod 29, L major viab 74 (no result: ROMK mod)
Cc1sc2nc(CSc3ccccc3)nc(N3CCOCC3)c2c1C	L major viab 82.4 (no result: ROMK mod)
CN1C(=O)/C(=C2\SC(N3CCCCCC3)=NC2=O)c2ccccc21	none (no result: Cl transport mod)
Cc1ccc(NC(=O)CN(C)C(=O)CSc2nc3ccccc3c(=O)n2Cc2ccco2)cc1	L major viab 87 (no result: ROMK mod)
CC(C)(C)C1CCc2c(C(=O)N/N=C/c3cccs3)csc2C1 (stereo not drawn)	L major viab 96.3
CCOC(=O)C(C)S(=O)(=O)c1ccc(C(F)(F)F)cn1 (stereo not drawn)	none (no result: Cl transport mod, ROMK mod)
O=C(CCl)N(Cc1ccccc1)c1ccccc1	L major viab 78.8
COc1cccc(-n2nc(C(C)=O)c(C#N)c2-c2ccco2)c1	none
Cc1ccc2c(c1)C(c1ccccc1)N(C(=O)c1ccc(Br)o1)CC(=O)N2 (stereo not drawn)	L major viab 95 (no result: ROMK mod)
COC(=O)C1=C(C)N=C2SC(C#N)=C(N)N2C1c1ccc(OC)cc1 (stereo not drawn)	none
CCCC(=O)OCCNc1cc(SCCC(=O)OC)c2nonc2c1[N+](=O)[O-]	Diaph inh CS 75 (no result: ROMK mod)
O=C(NC1CCCCC1)C(c1ccc(O)c(O)c1)N(C(=O)Cn1nnc2ccccc21)c1cccc(O)c1 (stereo not drawn)	Diaph inh CS 56
CC(=O)c1ccc(-n2c(SCC(=O)c3c[nH]c4ccccc34)nc3ccccc3c2=O)cc1	none (no result: ROMK mod)
CCCc1cc2c(=O)c(-c3ccc4c(c3)OCCO4)c(C)oc2cc1OS(C)(=O)=O	L major viab 99 (no result: Cl transport mod, ROMK mod)
Cc1cc(C)cc(C(=O)Nc2ccc(NC(=O)Cc3ccccc3)cc2)c1	none
CC(C)=CCc1c(O)ccc2c1OC(c1ccc(O)c(O)c1)CC2=O (stereo not drawn)	Diaph inh CS 62 (no result: ROMK mod)
CC(C)=C1C2CCC1C(C(=O)Nc1cc(C)cc(C)c1)C2C(=O)O (stereo not drawn)	none
CC1CCCN(c2ccc(C(=O)NCc3ccc4c(c3)OCO4)cc2[N+](=O)[O-])C1 (stereo not drawn)	none (no result: ROMK mod)
O=C(N/N=C/c1c[nH]c2ccccc12)C1CC1(c1ccccc1)c1ccccc1 (stereo not drawn)	WT yeast gro inh 81
O=C(Nc1ccc(N2CCCC2)cc1)c1ccccc1F	L major viab 100 (no result: ROMK mod)
C/C(Cn1nc([N+](=O)[O-])cc1C)=N\NC(=O)c1cccc(Br)c1	L major viab 86 (no result: ROMK mod)
COc1cc(C(C[N+](=O)[O-])c2c(N)n(C)c(=O)n(C)c2=O)ccc1O (stereo not drawn)	L major viab 73
Cc1noc2ncnc(N3CCN(c4cccc(Cl)c4)CC3)c12	WT yeast gro inh 61.0
Cc1ccc(C2CC(=O)N3CN(Cc4ccco4)CSC3=C2C#N)cc1 (stereo not drawn)	none (no result: ROMK mod)
CCOc1ccc(C2OC(=O)Cc3cc(OC)c(OC)cc32)cc1 (stereo not drawn)	none (no result: ROMK mod)
CCS(=O)(=O)N1Cc2ccccc2CC1C(=O)Nc1ncc(C)s1 (stereo not drawn)	none
Cc1cc(OCC(O)CNC(C)(C)C)ccc1Cl (stereo not drawn)	none
Cc1cc(Cl)ccc1C(=O)C1CCCN(C(=O)c2snnc2C)C1 (stereo not drawn)	none (no result: Cl transport mod)
COc1ccc(/C=N/NC(=O)c2ccc(N(C)S(=O)(=O)c3ccccc3)cc2)cc1OC	L major viab 67 (no result: ROMK mod)
COc1ccccc1NS(=O)(=O)c1cccc(NC(=O)Cc2cccs2)c1	L major viab 98.0 (no result: ROMK mod)
CCc1nnc(NS(=O)(=O)c2ccc(NC(=S)NC(=O)c3ccc(OC)c(OC)c3)cc2)s1	none
CCN1CCN(c2ncc3c(n2)CC(c2cc(OC)c(OC)c(OC)c2)CC3=O)CC1 (stereo not drawn)	L major viab 99.8 (no result: Cl transport mod)
Nc1cc(=O)[nH]c(SCc2cccc(Cl)c2)n1	none (no result: Cl transport mod, ROMK mod)
CCN(Cc1ccncc1)Cc1c(O)ccc2cc(Br)ccc12	none
O=C(CCN1CCN(C/C=C/c2ccccc2)CC1)Nc1ccccc1	L major viab 93
CCOC(=O)N1CCC(NCCNC(=O)c2ccccc2)CC1	L major viab 77 (no result: Cl transport mod, ROMK mod)
Cn1c(/C(C#N)=C/c2ccc(O)cc2)nc2ccccc21	none (no result: WT yeast gro inh, Diaph inh CS, Diaphorase act, ROMK mod, L major viab)
COc1cccc(-n2nnc3c(=O)n(CC(=O)N4CCC(C)CC4)cnc32)c1	none
Cc1ccc2c(c1)S/C(=C/c1ccc[n+](C)c1)N2CCO	L major viab 70
